{"source": "ChEMBL document CHEMBL1127519", "about": "“1,3-Diarylindan-2-carboxylic acids, potent and selective non-peptide endothelin receptor antagonists” (J Med Chem, 1994)", "key": {"[1]": {"target": "T1, Endothelin receptor type B (Homo sapiens, UniProt P24530)", "T1 sequence (P24530 whole entry)": "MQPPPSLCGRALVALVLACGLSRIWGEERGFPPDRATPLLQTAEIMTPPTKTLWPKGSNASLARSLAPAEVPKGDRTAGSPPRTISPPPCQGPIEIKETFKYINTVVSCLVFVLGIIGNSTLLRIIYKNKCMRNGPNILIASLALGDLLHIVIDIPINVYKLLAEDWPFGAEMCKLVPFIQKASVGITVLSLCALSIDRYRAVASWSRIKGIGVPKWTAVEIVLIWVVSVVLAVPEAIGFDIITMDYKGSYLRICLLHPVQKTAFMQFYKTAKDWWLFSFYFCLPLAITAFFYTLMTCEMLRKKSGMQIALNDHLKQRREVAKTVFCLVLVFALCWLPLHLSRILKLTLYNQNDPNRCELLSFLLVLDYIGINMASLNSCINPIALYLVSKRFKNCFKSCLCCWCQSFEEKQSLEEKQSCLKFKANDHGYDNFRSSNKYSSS", "assay": "Inhibition of [125I]ET1 binding to cloned human ET-B receptor", "how_it_was_run": "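Membranes from CHO cells stably expressing cloned human ET-B receptor (0.05 μg per tube) incubated with [125I]ET-1 (0.3 nM), without or with rising concentrations of unlabeled ligand, 30 °C for 1 h. Filtration separated bound from free, gamma counting. Nonspecific binding 2-5%. Apparent Ki derived from competition curves, n ≥ 3.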"}, "Endothelin-1 receptor [2]": {"target": "T2, Endothelin-1 receptor (Homo sapiens, UniProt P25101)", "T2 sequence (P25101 whole entry)": "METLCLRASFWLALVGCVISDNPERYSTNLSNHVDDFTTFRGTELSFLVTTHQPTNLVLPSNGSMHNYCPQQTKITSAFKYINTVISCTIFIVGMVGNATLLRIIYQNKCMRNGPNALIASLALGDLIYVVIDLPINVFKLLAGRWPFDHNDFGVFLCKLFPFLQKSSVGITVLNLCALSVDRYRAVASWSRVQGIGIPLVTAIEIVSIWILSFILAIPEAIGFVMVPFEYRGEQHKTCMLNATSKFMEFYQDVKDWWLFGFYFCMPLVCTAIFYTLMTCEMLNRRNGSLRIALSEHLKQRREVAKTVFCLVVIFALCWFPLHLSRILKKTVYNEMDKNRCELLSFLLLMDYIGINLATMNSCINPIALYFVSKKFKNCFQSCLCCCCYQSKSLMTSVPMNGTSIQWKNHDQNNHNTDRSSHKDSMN", "assay": "Inhibition of [125I]ET1 binding to cloned human ET-A receptor", "how_it_was_run": "(§1)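 Membranes from CHO cells stably expressing cloned human ET-A receptor (0.5 μg per tube) incubated with [125I]ET-1 (0.3 nM) alone or with increasing unlabeled ligand, 1 h at 30 °C. Bound and free separated by filtration and counted by γ-counter. Nonspecific binding 8-25%. Apparent Ki from competition curves, n ≥ 3.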"}, "Endothelin-1 receptor [3]": {"target": "T2, Endothelin-1 receptor", "assay": "Inhibition of [125I]ET1 binding to cloned human Endothelin A receptor", "how_it_was_run": "as §1"}}, "data": [{"compound": "COc1ccc([C@@H]2c3ccccc3[C@H](c3ccc(OC)cc3)[C@H]2C(=O)O)cc1", "values": [{"measurement": "Ki", "setting": "[1]", "value": 2440, "unit": "nM"}, {"measurement": "Ki", "setting": "Endothelin-1 receptor [2]", "value": 422, "unit": "nM"}]}, {"compound": "COc1ccc([C@H]2c3ccccc3[C@@H](c3ccc4c(c3)OCO4)[C@@H]2C(=O)O)cc1", "values": [{"measurement": "Ki", "setting": "[1]", "value": 757, "unit": "nM"}, {"measurement": "Ki", "setting": "Endothelin-1 receptor [2]", "value": 43, "unit": "nM"}]}, {"compound": "COc1ccc([C@H]2c3ccccc3[C@@H](c3ccccc3)[C@@H]2C(=O)O)cc1", "values": [{"measurement": "Ki", "setting": "[1]", "value": "> 30000", "unit": "nM"}, {"measurement": "Ki", "setting": "Endothelin-1 receptor [3]", "value": 5670, "unit": "nM"}]}, {"compound": "CCCOc1ccc2c(c1)[C@@H](c1ccc(OC)cc1)[C@H](C(=O)O)[C@H]2c1ccc2c(c1)OCO2", "values": [{"measurement": "Ki", "setting": "[1]", "value": 1040, "unit": "nM"}, {"measurement": "Ki", "setting": "Endothelin-1 receptor [2]", "value": 11.3, "unit": "nM"}]}, {"compound": "O=C(O)[C@H]1[C@H](c2ccccc2)c2ccccc2[C@@H]1c1ccccc1", "values": [{"measurement": "Ki", "setting": "[1]", "value": "> 30000", "unit": "nM"}, {"measurement": "Ki", "setting": "Endothelin-1 receptor [2]", "value": 11200, "unit": "nM"}]}, {"compound": "COc1ccc([C@@H]2c3cc(O)ccc3[C@H](c3ccc4c(c3)OCO4)[C@H]2C(=O)O)cc1", "values": [{"measurement": "Ki", "setting": "[1]", "value": 483, "unit": "nM"}, {"measurement": "Ki", "setting": "Endothelin-1 receptor [2]", "value": 15, "unit": "nM"}]}, {"compound": "CCCOc1ccc2c(c1)[C@@H](c1ccc(OC)cc1OCC(=O)O)[C@H](C(=O)O)[C@H]2c1ccc2c(c1)OCO2", "note": "[SB-209670]", "values": [{"measurement": "Ki", "setting": "[1]", "value": 14.7, "unit": "nM"}, {"measurement": "Ki", "setting": "Endothelin-1 receptor [2]", "value": 0.43, "unit": "nM"}]}]}
